Assay results as given in ChEMBL document CHEMBL4014308, “Amphiphilic Tobramycin-Lysine Conjugates Sensitize Multidrug Resistant Gram-Negative Bacteria to Rifampicin and Minocycline” (J Med Chem, 2017).
Converted amounts (≈) assume the structure as drawn. The source made the active and inactive calls. The calls are words filed in the database; no cut-off is given here.

How the values were obtained:
Type in all cases: functional
[1] = system: Pseudomonas aeruginosa; assay: Antibacterial activity against multidrug/extremely drug-resistant/colistin-susceptible Pseudomonas aeruginosa isolate 101885 after 18 hrs by microtiter dilution assay; conditions: isolate 101885, 18 h
Outline: (§1)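 Broth microdilution following CLSI guidelines. An overnight culture was adjusted to 0.5 McFarland in saline, then diluted 1:50 in Mueller-Hinton broth. This inoculum was added in equal volume to 2-fold serial dilutions of agent in MHB and incubated 18 h at 37 °C. MIC was the lowest concentration with no visible growth.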

[2] = system: Staphylococcus epidermidis; assay: Antibacterial activity against methicillin-susceptible Staphylococcus epidermidis isolate CANWARD-2008 81388 after 24 hrs by […] dilution method; conditions: isolate CANWARD-2008 81388, 24 h
[3] = system: Pseudomonas aeruginosa; assay: Antibacterial activity against multidrug/extremely drug-resistant/colistin-susceptible Pseudomonas aeruginosa isolate P264-104354 after 18 hrs by microtiter dilution assay; conditions: isolate P264-104354, 18 h; outline: as §1
[4] = system: Pseudomonas aeruginosa; assay: Antibacterial activity against Pseudomonas aeruginosa PAO1 after 18 hrs by microtiter dilution assay; conditions: PAO1, 18 h; outline: as §1
[5] = system: Staphylococcus aureus; assay: Antibacterial activity against methicillin resistant Staphylococcus aureus ATCC 33592 after 24 hrs by […] dilution method; conditions: ATCC 33592, 24 h
[6] = system: Pseudomonas aeruginosa; assay: Antibacterial activity against Pseudomonas aeruginosa PAO1 assessed as ratio of MIC after 25 serial passages to MIC before 25 serial passages by microtiter dilution assay
Outline: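 Sequential passaging of wild-type PAO1 with single drugs or drug combinations. MIC was tested in MHB for 18 h. Cells from the well at half the MIC were adjusted to 0.5 McFarland in saline, diluted 1:50 in fresh MHB and used for the next MIC test. This was repeated for 25 passages, and the fold change in MIC was plotted against passage number.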

[7] = system: Pseudomonas aeruginosa; assay: Synergistic antibacterial activity against Pseudomonas aeruginosa PAO1 after 18 hrs in presence of minocycline by checkerboard assay
Outline: (§2)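 Checkerboard in MHB: antibiotic diluted along one axis and adjuvant along the other (10 × 7 matrix). Inoculum was a 1:50 dilution in MHB of a 0.5 McFarland saline suspension; incubated 18 h at 37 °C. Each FIC = concentration in the no-growth well divided by the MIC alone; FIC index = sum of both FICs. ≤0.5 synergy, 0.5–4 no interaction, ≥4 antagonism.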

[8] = system: Pseudomonas aeruginosa; assay: Antibacterial activity against multidrug/extremely drug-resistant/colistin-susceptible Pseudomonas aeruginosa isolate P262-101856 after 18 hrs by microtiter dilution assay; conditions: isolate P262-101856, 18 h; outline: as §1
[9] = system: Staphylococcus epidermidis; assay: Antibacterial activity against methicillin-resistant Staphylococcus epidermidis isolate CAN-ICU 61589 after 24 hrs by […] dilution method; conditions: isolate CAN-ICU 61589, 24 h
[10] = system: Pseudomonas aeruginosa; assay: Antibacterial activity against multidrug/extremely drug-resistant/colistin-susceptible Pseudomonas aeruginosa isolate 100036 after 18 hrs by microtiter dilution assay; conditions: isolate 100036, 18 h; outline: as §1
[11] = system: Pseudomonas aeruginosa; assay: Induction of cytoplasmic membrane depolarization in Pseudomonas aeruginosa PAO1 up to 1200 secs by diSC3-5 staining based fluorescence assay
Outline: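 Mid-log PAO1 washed in 5 mM HEPES pH 7.4 with 20 mM glucose and resuspended to OD600 0.05. Cells were loaded with 0.2 mM EDTA and 0.4 µM diSC3-5 for 2 h at 37 °C in the dark, then equilibrated with 100 mM KCl for 30 min. Agent was added and fluorescence followed at 622/670 nm; agents tested at 32 µg/mL.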

[12] = system: Pseudomonas aeruginosa; assay: Antibacterial activity against gentamicin/tobramycin-resistant Pseudomonas aeruginosa isolate CANWARD-2011 96846 after 24 hrs by […] dilution method; conditions: isolate CANWARD-2011 96846, 24 h
[13] = system: Escherichia coli; assay: Antibacterial activity against amikacin-resistant Escherichia coli isolate CAN-ICU 63074 after 24 hrs by […] dilution method; conditions: isolate CAN-ICU 63074, 24 h
[14] = system: Pseudomonas aeruginosa; assay: Antibacterial activity against Pseudomonas aeruginosa ATCC 27853 after 24 hrs by […] dilution method; conditions: ATCC 27853, 24 h
[15] = system: Escherichia coli; assay: Antibacterial activity against gentamicin/tobramycin/ciprofloxacin-resistant Escherichia coli isolate CANWARD-2011 97615 harboring AAC3-2A after 24 hrs by […] dilution method; conditions: isolate CANWARD-2011 97615, 24 h
[16] = system: Pseudomonas aeruginosa; assay: Antibacterial activity against multidrug/extremely drug-resistant/colistin-resistant Pseudomonas aeruginosa isolate 101243 after 18 hrs by microtiter dilution assay; conditions: isolate 101243, 18 h; outline: as §1
[17] = system: Escherichia coli; assay: Antibacterial activity against Escherichia coli ATCC 25922 after 24 hrs by […] dilution method; conditions: ATCC 25922, 24 h
[18] = system: Escherichia coli; assay: Antibacterial activity against gentamicin-resistant Escherichia coli isolate CAN-ICU 61714 after 24 hrs by […] dilution method; conditions: isolate CAN-ICU 61714, 24 h
[19] = system: Klebsiella pneumoniae; assay: Antibacterial activity against Klebsiella pneumoniae ATCC 13883 after 24 hrs by […] dilution method; conditions: ATCC 13883, 24 h
[20] = system: Pseudomonas aeruginosa; assay: Antibacterial activity against multidrug/extremely drug-resistant/colistin-susceptible Pseudomonas aeruginosa isolate P259-96918 after 18 hrs by microtiter dilution assay; conditions: isolate P259-96918, 18 h; outline: as §1
[21] = system: Stenotrophomonas maltophilia; assay: Antibacterial activity against Stenotrophomonas maltophilia isolate CAN-ICU 62584 after 24 hrs by […] dilution method; conditions: isolate CAN-ICU 62584, 24 h
[22] = system: Pseudomonas aeruginosa; assay: Antibacterial activity against multidrug/extremely drug-resistant/colistin-resistant Pseudomonas aeruginosa isolate 91433 after 18 hrs by microtiter dilution assay; conditions: isolate 91433, 18 h; outline: as §1
[23] = system: Acinetobacter baumannii; assay: Antibacterial activity against Acinetobacter baumannii isolate CAN-ICU 63169 after 24 hrs by […] dilution method; conditions: isolate CAN-ICU 63169, 24 h
[24] = system: Enterococcus faecalis; assay: Antibacterial activity against Enterococcus faecalis ATCC 29212 after 24 hrs by […] dilution method; conditions: ATCC 29212, 24 h
[25] = system: Staphylococcus aureus; assay: Antibacterial activity against Staphylococcus aureus ATCC 29213 after 24 hrs by […] dilution method; conditions: ATCC 29213, 24 h
[26] = system: Pseudomonas aeruginosa; assay: Synergistic antibacterial activity against Pseudomonas aeruginosa PAO1 after 18 hrs in presence of rifampicin by checkerboard assay; outline: as §2
[27] = system: Pseudomonas aeruginosa; assay: Antibacterial activity against gentamicin-resistant Pseudomonas aeruginosa isolate CAN-ICU 62308 after 24 hrs by […] dilution method; conditions: isolate CAN-ICU 62308, 24 h
[28] = system: Enterococcus faecium; assay: Antibacterial activity against Enterococcus faecium ATCC 27270 after 24 hrs by […] dilution method; conditions: ATCC 27270, 24 h
[29] = system: Streptococcus pneumoniae; assay: Antibacterial activity against Streptococcus pneumoniae ATCC 49619 after 24 hrs by […] dilution method; conditions: ATCC 49619, 24 h

`NC[C@H]1O[C@H](O[C@H]2[C@H](O)[C@@H](O[C@H]3O[C@H](CO)[C@@H](O)[C@H](N)[C@H]3O)[C@H](N)C[C@@H]2N)[C@H](N)C[C@@H]1O` [TOBRAMYCIN] was tested, and the MIC [1] was 0.25 µg/mL (≈ 0.535 µM), the MIC [2] was no more than 0.25 µg/mL and the MIC [3] was 128 µg/mL (≈ 274 µM). It also gave an MIC [4] of 0.25 µg/mL (≈ 0.535 µM), an MIC [5] of no more than 0.25 µg/mL and a Ratio [6] of 256. For the same molecule, the Activity [7] was “inactive”, the MIC [8] was 512 µg/mL (≈ 1100 µM) and the MIC [9] was 1 µg/mL (≈ 2.14 µM). For the same molecule, the MIC [10] was 64 µg/mL (≈ 137 µM), the Activity [11] was “Dose-dependent effect” and the MIC [12] was 256 µg/mL (≈ 548 µM). It also gave an MIC [13] of 8 µg/mL (≈ 17.1 µM), an MIC [14] of 0.5 µg/mL (≈ 1.07 µM) and an MIC [15] of 128 µg/mL (≈ 274 µM). The MIC [16] was 256 µg/mL (≈ 548 µM), the MIC [17] was 0.5 µg/mL (≈ 1.07 µM) and the MIC [18] was 8 µg/mL (≈ 17.1 µM). It also gave an MIC [19] of no more than 0.25 µg/mL, an MIC [20] of 128 µg/mL (≈ 274 µM) and an MIC [21] greater than 512 µg/mL. The MIC [22] was 8 µg/mL (≈ 17.1 µM), the MIC [23] was 32 µg/mL (≈ 68.4 µM) and the MIC [24] was 8 µg/mL (≈ 17.1 µM). For the same molecule, the MIC [25] was no more than 0.25 µg/mL, the Activity [26] was “inactive” and the MIC [27] was 16 µg/mL (≈ 34.2 µM). It also gave an MIC [28] of 8 µg/mL (≈ 17.1 µM) and an MIC [29] of 2 µg/mL (≈ 4.28 µM).
